# Measurements published in ChEMBL document CHEMBL4402595, “Discovery of Orally Bioavailable Chromone Derivatives as Potent and Selective BRD4 Inhibitors: Scaffold Hopping, Optimization, and Pharmacological Evaluation” (J Med Chem, 2020).
# The source made the active and inactive calls. The rule behind the calls is not given here.
# Assays:
# Mus musculus [1] = assay: (§1) Antiinflammatory activity in C57BL6/J mouse model of TLR3-induced acute airway inflammation assessed as inhibition of elevated KC levels in BALF at 10 mg/kg, ip pre-treated 1 day before poly(I:C) stimulation followed by compound re-dosing at 10 mg/kg, ip before another poly(I:C) stimulation and measured after 1 day post last poly(I:C) stimulation by cytokine Bio-Plex assay; type: functional, organism-based
# In short: (§2)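 Male C57BL/6J mice, 12 weeks old, 5 per group, dosed 10 mg/kg the day before and again immediately before intranasal poly(I:C) (300 μg in 50 μL PBS). BALF was collected 1 day later by two 1 mL PBS lavages and centrifuged at 800 × g for 5 min at 4 °C. Supernatant cytokines were measured by multiplex bead immunoassay against recombinant standards in triplicate.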
# Mus musculus [2] = assay: Antiinflammatory activity in C57BL6/J mouse model of TLR3-induced acute airway inflammation assessed as inhibition of neutrophilic inflammation around small and medium-sized airways at 10 mg/kg, ip pre-treated 1 day before poly(I:C) stimulation followed by compound re-dosing at 10 mg/kg, ip before another poly(I:C) stimulation and measured after 1 day post last poly(I:C) stimulation by …; type: functional
# [3] = AUC (0 to t) in Sprague-Dawley rat at 10 mg/kg, iv measured after 2 to 26 hrs; type: ADME, organism-based; details: in vivo
# Mus musculus [4] = assay: as §1, with “IL-6” for “KC”; type: functional, organism-based; in short: as §2
# Mus musculus [5] = assay: Antiinflammatory activity in C57BL6/J mouse model of TLR3-induced acute airway inflammation assessed as inhibition of neutrophilic inflammation around small and medium-sized airways at 10 mg/kg, po pre-treated 1 day before poly(I:C) stimulation followed by compound re-dosing at 10 mg/kg, po before another poly(I:C) stimulation and measured after 1 day post last poly(I:C) stimulation by …; type: functional
# Mus musculus [6] = assay: as §1, with “RANTES” for “KC”, “po” for “ip”; type: functional, organism-based; in short: as §2
# Mus musculus [7] = assay: as §1, with “gene expression” for “levels”, “lung” for “BALF”, “stimulation” for “stimulation by cytokine Bio-Plex assay”; type: functional, organism-based
# In short: (§3)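 Male C57BL/6J mice, 12 weeks old, 5 per group, dosed 10 mg/kg one day before challenge and again immediately before intranasal poly(I:C) (300 μg in 50 μL PBS). Controls were vehicle alone and poly(I:C) alone. Lungs were taken 1 day later. Gene expression in lung tissue was measured by qRT-PCR, normalized to PPIA.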
# Mus musculus [8] = assay: as §1, with “IL6 gene expression” for “KC levels”, “lung” for “BALF”, “po” for “ip”, “stimulation” for “stimulation by cytokine Bio-Plex assay”; type: functional, organism-based; in short: as §3
# [9] = Aqueous solubility in water incubated at 25 degC for 24 hrs by HPLC analysis; type: physicochemical; details: buffer
# In short: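 Compound suspension was shaken at 25 °C for 24 h, then centrifuged and the supernatant filtered. Supernatant was quantified by C18 reverse-phase HPLC against a one-point calibration of a known concentration.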
# Mus musculus [10] = assay: (§4) In-vivo inhibition of BRD4 in C57BL6/J mouse model of TLR3-induced acute airway inflammation assessed as reduction in H3K122Ac levels in lung at 10 mg/kg, po pre-treated 1 day before poly(I:C) stimulation followed by compound re-dosing at 10 mg/kg, po before another poly(I:C) stimulation and measured after 1 day post last poly(I:C) stimulation by immunofluorescence staining; type: functional, organism-based
# In short: (§5)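 Male C57BL/6J mice, 5 per group, dosed 10 mg/kg before and again at intranasal poly(I:C) challenge (300 μg). Lungs were taken 1 day later, paraffin sections made, and antigen retrieved at pH 9.0. Sections were stained with anti-acetyl-H3K122 and an Alexa 568 secondary with DAPI, imaged by confocal at 63×, and total fluorescence reported as fold change.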
# Mus musculus [11] = assay: as §4, with “mg/kg, ip” for “mg/kg, po”; type: functional, organism-based; in short: as §5
# [12] = Total clearance in Sprague-Dawley rat at 10 mg/kg, iv measured after 2 to 26 hrs; type: ADME, organism-based; details: in vivo
# In short: (§6)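 Male Sprague-Dawley rats received a single dose either intravenously (10 mg/kg) or orally. Plasma concentration–time curves were followed after each route. Total clearance (CL) came from the i.v. arm, and oral bioavailability (F) was derived by comparing the p.o. and i.v. profiles.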
# Mus musculus [13] = assay: as §1, with “gene expression” for “levels”, “lung” for “BALF”, “po” for “ip”, “stimulation” for “stimulation by cytokine Bio-Plex assay”; type: functional, organism-based; in short: as §3
# [14] = Cmax in Sprague-Dawley rat at 10 mg/kg, iv measured after 2 to 26 hrs; type: ADME, organism-based; design: dose 10 mg/kg, route intravenous; details: in vivo
# [15] = Oral bioavailability in Sprague-Dawley rat at 20 mg/kg measured after 2 to 26 hrs; type: ADME, organism-based; details: in vivo; in short: as §6
# Mus musculus [16] = assay: as §1, with “RANTES” for “KC”; type: functional, organism-based; in short: as §2
# Mus musculus [17] = assay: as §1, with “IL-6” for “KC”, “po” for “ip”; type: functional, organism-based; in short: as §2
# Mus musculus [18] = assay: as §1, with “neutrophils” for “KC levels”, “po” for “ip”, “stimulation” for “stimulation by cytokine Bio-Plex assay”; type: functional, organism-based
# In short: (§7)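 Male C57BL/6J mice, 12 weeks old, 5 per group, dosed 10 mg/kg one day before and again immediately before intranasal poly(I:C) (300 μg/50 μL PBS). BALF was collected 1 day later. Total viable cells were counted by trypan blue with a hemocytometer. Neutrophils were counted as a differential of 300 cells on Wright-Giemsa stained cytospins.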
# Mus musculus [19] = assay: as §1, with “ISG54 gene expression” for “KC levels”, “lung” for “BALF”, “po” for “ip”, “stimulation” for “stimulation by cytokine Bio-Plex assay”; type: functional, organism-based; in short: as §3
# Mus musculus [20] = assay: as §1, with “total cells” for “KC levels”, “stimulation” for “stimulation by cytokine Bio-Plex assay”; type: functional, organism-based; in short: as §7
# [21] = AUC (0 to t) in Sprague-Dawley rat at 20 mg/kg, po measured after 2 to 26 hrs; type: ADME, organism-based; details: in vivo
# [22] = Half life in Sprague-Dawley rat at 20 mg/kg, po measured after 2 to 26 hrs; type: ADME, organism-based; details: in vivo
# Mus musculus [23] = assay: as §1, with “po” for “ip”; type: functional, organism-based; in short: as §2
# Mus musculus [24] = assay: as §1, with “CIG5 gene expression” for “KC levels”, “lung” for “BALF”, “po” for “ip”, “stimulation” for “stimulation by cytokine Bio-Plex assay”; type: functional, organism-based; in short: as §3
# Mus musculus [25] = assay: as §1, with “IL6 gene expression” for “KC levels”, “lung” for “BALF”, “stimulation” for “stimulation by cytokine Bio-Plex assay”; type: functional, organism-based; in short: as §3
# Mus musculus [26] = assay: as §1, with “total cells” for “KC levels”, “po” for “ip”, “stimulation” for “stimulation by cytokine Bio-Plex assay”; type: functional, organism-based; in short: as §7
AUC(0-t) [3] [µg·h/mL],solubility [9] [mg/mL],clearance [12] [L/h/kg],Cmax [14] [µg/mL],F [15] [%],Structure (SMILES),inhibition (Mus musculus [1]),inhibition in vivo at 10 mg/kg (Mus musculus [2]) [%],inhibition (Mus musculus [4]),inhibition in vivo at 10 mg/kg (Mus musculus [5]) [%],inhibition (Mus musculus [6]),inhibition (Mus musculus [7]),inhibition (Mus musculus [8]),inhibition (Mus musculus [10]),inhibition (Mus musculus [11]),inhibition (Mus musculus [13]),inhibition (Mus musculus [16]),inhibition (Mus musculus [17]),inhibition (Mus musculus [18]),inhibition (Mus musculus [19]),inhibition (Mus musculus [20]),also measured
7.03,> 50,1.48,2.09,35.3,COc1cc(OC)c2c(=O)cc(-c3cc(C)c(OC[C@H](O)CN4CCN(C)CC4)c(C)c3)oc2c1,Active,100,Active,100,Active,Active,Active,Active,Active,Active,Active,Active,Active,Active,Active,AUC(0-t) [21]: 4.97 µg·h/mL; half-life [22]: 2.8 h; inhibition (Mus musculus [23]): Active; inhibition (Mus musculus [24]): Active; inhibition (Mus musculus [25]): Active; inhibition (Mus musculus [26]): Active
6.76,> 50,1.48,2.86,38.2,COc1cc(OC)c2c(=O)cc(-c3cc(C)c(OC[C@H](O)CN4CCCCC4)c(C)c3)oc2c1,Active,100,Active,100,Active,Active,Active,Active,Active,Active,Active,Active,Active,Active,Active,AUC(0-t) [21]: 5.17 µg·h/mL; half-life [22]: 2.4 h; inhibition (Mus musculus [23]): Active; inhibition (Mus musculus [24]): Active; inhibition (Mus musculus [25]): Active; inhibition (Mus musculus [26]): Active
